Source: ChEMBL document CHEMBL4196046, “Design, synthesis, and structure-activity-relationship of a novel series of CXCR4 antagonists” (Eur J Med Chem, 2018)
Calls of active or inactive are those of the source. No cut-off for these calls is given here.

Columns and labels:
[1] = molecular target: T1, C-X-C chemokine receptor type 4 (Homo sapiens, UniProt P61073); test: Displacement of 12G5-CXCL12 from CXCR4 in human HPBALL cells after 3 hrs by FACS analysis; assay type: cell-based
[2] = molecular target: T1, C-X-C chemokine receptor type 4; test: Antagonist activity at CXCR4 in human CD4+ T cells assessed as inhibition of CXCL12-mediated cytosolic calcium level preincubated with compounds followed by CXCL12 stimulation by calcium 4 dye-based FLIPR assay; assay type: functional, cell-based
CYP2D6 = CYP2D6 (Homo sapiens, UniProt P10635); test: Inhibition of CYP2D6 in human liver microsomes at 10 uM using dextromethorphan as substrate preincubated for 10 min followed by NADPH addition measured after 10 mins by LC-MS/MS analysis relative to control; assay type: ADME; conditions: probe dextromethorphan
CYP2D6, sequence (P10635 whole entry): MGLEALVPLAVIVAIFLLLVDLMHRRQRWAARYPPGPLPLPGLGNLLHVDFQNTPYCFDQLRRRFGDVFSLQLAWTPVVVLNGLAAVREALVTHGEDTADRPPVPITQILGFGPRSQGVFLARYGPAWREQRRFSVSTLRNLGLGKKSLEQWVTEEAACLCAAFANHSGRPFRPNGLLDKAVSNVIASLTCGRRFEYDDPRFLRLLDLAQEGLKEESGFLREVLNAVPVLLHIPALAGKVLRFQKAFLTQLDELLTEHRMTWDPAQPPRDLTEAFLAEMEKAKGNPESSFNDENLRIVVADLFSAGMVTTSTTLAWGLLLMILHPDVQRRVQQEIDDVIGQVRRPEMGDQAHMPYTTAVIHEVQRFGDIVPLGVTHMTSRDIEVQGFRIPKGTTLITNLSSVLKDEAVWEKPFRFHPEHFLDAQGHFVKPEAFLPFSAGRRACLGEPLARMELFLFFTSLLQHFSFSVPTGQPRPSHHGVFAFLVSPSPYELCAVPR

CYP3A4 = CYP3A4 (Homo sapiens, UniProt P08684); test: Inhibition of CYP3A4 in human liver microsomes at 10 uM using midazolam as substrate preincubated for 10 min followed by NADPH addition measured after 10 mins by LC-MS/MS analysis relative to control; assay type: ADME; conditions: probe midazolam
CYP3A4, sequence (P08684 whole entry): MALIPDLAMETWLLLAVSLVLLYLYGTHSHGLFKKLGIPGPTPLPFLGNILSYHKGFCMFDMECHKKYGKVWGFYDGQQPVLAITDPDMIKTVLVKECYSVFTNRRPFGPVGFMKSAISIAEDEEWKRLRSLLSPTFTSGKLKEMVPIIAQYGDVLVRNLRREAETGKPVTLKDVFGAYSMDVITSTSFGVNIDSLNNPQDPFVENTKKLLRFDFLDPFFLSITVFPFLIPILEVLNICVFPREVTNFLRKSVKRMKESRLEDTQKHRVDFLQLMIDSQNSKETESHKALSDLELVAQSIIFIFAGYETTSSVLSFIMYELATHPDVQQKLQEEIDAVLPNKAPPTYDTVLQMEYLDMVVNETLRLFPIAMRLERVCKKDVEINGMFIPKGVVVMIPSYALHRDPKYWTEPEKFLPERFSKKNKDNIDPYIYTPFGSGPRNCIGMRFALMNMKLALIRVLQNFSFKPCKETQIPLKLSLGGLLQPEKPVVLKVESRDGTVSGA

[3] = Antiproliferative activity against HOSEC at 400 nM after 24 to 48 hrs by MTT assay; conditions: human, 0.4 µM
Summary of the method: (§1)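 Cells seeded at 5 × 10³ cells/well, treated with compound, incubated at 37 °C, 5% CO₂ (48 h in methods; 24 h in figure legend), then 4 h with MTT reagent; formazan dissolved in DMSO, absorbance at 570 nm. Mean±SD of three independent experiments.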

[4] = molecular target: T1, C-X-C chemokine receptor type 4; test: Antagonist activity at CXCR4-mediated chemotaxis in human MDA-MB-231 cells assessed as inhibition of CXCL12-induced cell invasion at 100 nM after 24 hrs by crystal violet staining-based microscopic matrigel assay; assay type: functional
Summary of the method: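 MDA-MB-231 cells (1 × 10⁵ cells/well) plus compound (100 nM) in upper chamber of 8-µm-pore Boyden inserts coated with 50mg/L Matrigel; CXCL12 in serum-free medium in lower chamber as chemoattractant. After 24 h, non-invaded cells wiped off; invaded cells fixed in cold methanol, crystal violet stained, counted in 10 random fields (100×). Three independent experiments; t-test vs control.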

MCF7 = test: Antiproliferative activity against human MCF7 cells at 400 nM after 24 to 48 hrs by MTT assay; assay type: functional, cell-based; summary of the method: as §1
MDA-MB-231 = test: Antiproliferative activity against human MDA-MB-231 cells at 400 nM after 24 to 48 hrs by MTT assay; assay type: functional, cell-based; summary of the method: as §1
[5] = molecular target: T1, C-X-C chemokine receptor type 4; test: Potency index, ratio of AMD3100 IC50 to compound IC50 for CXCR4 in human CD4+ T cells; assay type: cell-based
[6] = Intrinsic clearance in mouse liver microsomes at 1 uM preincubated for 10 mins followed by NADPH addition measured after 30 to 60 mins by LC-MS/MS method; assay type: ADME, microsome; conditions: read-out: CLH
[7] = Half life in mouse liver microsomes at 1 uM preincubated for 10 mins followed by NADPH addition measured after 30 to 60 mins by LC-MS/MS method; assay type: ADME, microsome
[8] = Half life in human liver microsomes at 1 uM preincubated for 10 mins followed by NADPH addition measured after 30 to 60 mins by LC-MS/MS method; assay type: ADME, microsome
[9] = molecular target: Voltage-gated inwardly rectifying potassium channel KCNH2 (Homo sapiens, UniProt Q12809); test: Inhibition of human ERG expressed in CHO cells after 4 mins at -80 mV holding potential by Qpatch assay; assay type: cell-based
Voltage-gated inwardly rectifying potassium channel KCNH2, sequence (Q12809 whole entry): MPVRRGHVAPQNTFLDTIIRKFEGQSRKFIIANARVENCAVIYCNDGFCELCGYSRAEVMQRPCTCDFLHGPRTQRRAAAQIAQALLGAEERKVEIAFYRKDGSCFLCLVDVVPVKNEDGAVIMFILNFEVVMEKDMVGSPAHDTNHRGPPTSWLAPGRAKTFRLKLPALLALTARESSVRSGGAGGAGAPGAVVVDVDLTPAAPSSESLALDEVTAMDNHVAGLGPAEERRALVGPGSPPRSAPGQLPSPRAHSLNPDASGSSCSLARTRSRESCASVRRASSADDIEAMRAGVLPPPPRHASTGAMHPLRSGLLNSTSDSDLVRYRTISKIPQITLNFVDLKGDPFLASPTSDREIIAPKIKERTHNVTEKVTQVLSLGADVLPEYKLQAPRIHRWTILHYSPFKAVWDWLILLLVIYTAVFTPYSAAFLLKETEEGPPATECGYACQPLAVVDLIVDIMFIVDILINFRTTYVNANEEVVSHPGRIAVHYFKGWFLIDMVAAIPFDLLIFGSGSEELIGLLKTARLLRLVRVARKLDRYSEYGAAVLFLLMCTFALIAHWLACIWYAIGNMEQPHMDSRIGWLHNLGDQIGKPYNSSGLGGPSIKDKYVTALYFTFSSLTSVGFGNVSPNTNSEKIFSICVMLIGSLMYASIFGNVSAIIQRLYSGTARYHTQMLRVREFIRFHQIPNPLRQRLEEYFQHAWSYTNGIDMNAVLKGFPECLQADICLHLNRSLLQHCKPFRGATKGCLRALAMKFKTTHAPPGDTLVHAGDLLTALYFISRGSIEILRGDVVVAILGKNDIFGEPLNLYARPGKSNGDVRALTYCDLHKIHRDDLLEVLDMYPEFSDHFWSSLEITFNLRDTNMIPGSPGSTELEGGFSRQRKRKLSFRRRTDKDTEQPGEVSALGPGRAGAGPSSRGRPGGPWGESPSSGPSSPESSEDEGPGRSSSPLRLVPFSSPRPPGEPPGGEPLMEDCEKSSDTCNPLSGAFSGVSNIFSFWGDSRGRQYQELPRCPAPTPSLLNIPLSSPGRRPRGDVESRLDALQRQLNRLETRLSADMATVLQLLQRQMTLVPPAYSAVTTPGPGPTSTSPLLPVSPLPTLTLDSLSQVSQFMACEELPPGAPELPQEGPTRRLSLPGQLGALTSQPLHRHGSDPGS

[10] = Efflux ratio of apparent permeability across basolateral to apical over apical to basolateral side in human Caco2 cells at 2 uM by LC-MS/MS method; assay type: ADME, cell-based; conditions: Caco-2
[11] = Apparent permeability across apical to basolateral side in human Caco2 cells at 2 uM by LC-MS/MS method; assay type: ADME, cell-based; conditions: Caco-2
[12] = Intrinsic clearance in human liver microsomes at 1 uM preincubated for 10 mins followed by NADPH addition measured after 30 to 60 mins by LC-MS/MS method; assay type: ADME, microsome; conditions: read-out: CLH

T1 sequence (P61073 whole entry): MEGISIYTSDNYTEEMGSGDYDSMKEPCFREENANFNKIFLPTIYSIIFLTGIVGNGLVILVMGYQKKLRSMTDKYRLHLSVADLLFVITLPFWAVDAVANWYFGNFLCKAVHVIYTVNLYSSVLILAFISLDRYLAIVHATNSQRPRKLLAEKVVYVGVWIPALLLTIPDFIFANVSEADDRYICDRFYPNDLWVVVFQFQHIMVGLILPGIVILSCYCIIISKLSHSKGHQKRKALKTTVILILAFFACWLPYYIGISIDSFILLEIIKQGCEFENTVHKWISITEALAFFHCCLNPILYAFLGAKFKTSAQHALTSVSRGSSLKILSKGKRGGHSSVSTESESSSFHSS

| SMILES | IC50 [1] [µM] | further results |
| --- | --- | --- |
| CN1CCN(c2cc(CN(C)C3CCCc4cccnc43)ccn2)CC1 (stereo unspecified) | > 10 |  |
| CN1CCN(c2cc(CN(C)[C@@H]3CCCc4cccnc43)ncn2)CC1 | 1.3 | IC50 [2]: 0.068 µM |
| CN(Cc1cc(N2CCNCC2)ncn1)C1CCCc2cccnc21 (stereo unspecified) | 2.6 |  |
| CN(Cc1ccncn1)C1CCCc2cccnc21 (stereo unspecified) | > 10 |  |
| CN1CCN(c2cc(CN(C)C3CCCc4cccnc43)ncn2)CC1.Cl (stereo unspecified) | 0.054 | inhibition at 10 min, 10 µM (CYP2D6): 3%; inhibition at 10 min, 10 µM (CYP3A4): 9%; Activity [3]: Non-Toxic; inhibition [4]: Active; Activity (MCF7): inactive; IC50 [2]: 0.0023 µM; Activity (MDA-MB-231): inactive; Ratio IC50 [5]: 8 |
| CN1CCN(c2cccc(CN(C)C3CCCc4cccnc43)n2)CC1 (stereo unspecified) | > 10 |  |
| CN(Cc1cc(N2CCN(C(=O)OC(C)(C)C)CC2)ncn1)C1CCCc2cccnc21 (stereo unspecified) | > 10 |  |
| CN(C)c1cc(CN(C)C2CCCc3cccnc32)ncn1 (stereo unspecified) | > 10 |  |
| CN1CCN(c2nccc(CN(C)C3CCCc4cccnc43)n2)CC1 (stereo unspecified) | > 10 |  |
| CN1CCN(c2cc(CN(C)[C@H]3CCCc4cccnc43)ncn2)CC1 | 0.088 | CLint scaled at 1 µM [6]: 3860 mL/min/kg; half-life at 1 µM [7]: 1.4 min; half-life at 1 µM [8]: 7.7 min; IC50 [9]: > 30 µM; IC50 [2]: 0.00073 µM; efflux ratio at 2 µM [10]: 1.5; Papp A→B at 2 µM [11]: 15 ×10⁻⁶ cm/s; CLint scaled at 1 µM [12]: 226 mL/min/kg |
| c1cc(CN2CCCNCCNCCCNCC2)ccc1CN1CCCNCCNCCCNCC1 |  | inhibition [4]: Active |

The remaining compounds from weak to strong by IC50 [1], led by results:

| IC50 [1] [µM] | SMILES | further results |
| --- | --- | --- |
| 1.05 | CN(Cc1cc(N2CCN(CC3CC3)CC2)ncn1)C1CCCc2cccnc21 (stereo unspecified) |  |
| 1.02 | CN(C)CCN(C)c1cc(CN(C)C2CCCc3cccnc32)ncn1 (stereo unspecified) |  |
| 0.64 | CN(Cc1cc(NCCN2CCOCC2)ncn1)C1CCCc2cccnc21 (stereo unspecified) |  |
| 0.63 | CN(C)C1CCN(c2cc(CN(C)C3CCCc4cccnc43)ncn2)CC1 (stereo unspecified) |  |
| 0.32 | CCN1CCN(c2cc(CN(C)C3CCCc4cccnc43)ncn2)CC1 (stereo unspecified) |  |
| 0.29 | CN(Cc1cc(N2CCN(CCO)CC2)ncn1)C1CCCc2cccnc21 (stereo unspecified) |  |
| 0.21 | CC(C)N1CCN(c2cc(CN(C)C3CCCc4cccnc43)ncn2)CC1 (stereo unspecified) |  |
| 0.2 | CN1CCN(c2ccnc(CN(C)C3CCCc4cccnc43)c2)CC1 (stereo unspecified) |  |
| 0.18 | CN1CCN(c2ccnc(CN(C)C3CCCc4cccnc43)n2)CC1 (stereo unspecified) |  |
| 0.17 | CN1CCCN(c2cc(CN(C)C3CCCc4cccnc43)ncn2)CC1 (stereo unspecified) |  |
| 0.15 | CN(C)C1CCN(c2cc(CN(C)C3CCCc4cccnc43)ncn2)C1 (stereo unspecified) |  |
| 0.018 | CN1CCN(c2cc(CN(CCCCNC(=O)OC(C)(C)C)C3CCCc4cccnc43)ncn2)CC1 (stereo unspecified) |  |
| 0.018 | CN1CCN(c2cc(CN(CCCCN)C3CCCc4cccnc43)ncn2)CC1 (stereo unspecified) |  |
